Key:
[1] = target: T1, Adenosine receptor A1 (Homo sapiens) (UniProt P30542); experiment: Allosteric enhancer activity at recombinant human A1 adenosine receptor expressed in CHO cells assessed as change in forskolin-induced cAMP production at 0.01 uM after 6 mins by radioimmunoassay; format: functional, cell-based
T1 sequence (whole entry): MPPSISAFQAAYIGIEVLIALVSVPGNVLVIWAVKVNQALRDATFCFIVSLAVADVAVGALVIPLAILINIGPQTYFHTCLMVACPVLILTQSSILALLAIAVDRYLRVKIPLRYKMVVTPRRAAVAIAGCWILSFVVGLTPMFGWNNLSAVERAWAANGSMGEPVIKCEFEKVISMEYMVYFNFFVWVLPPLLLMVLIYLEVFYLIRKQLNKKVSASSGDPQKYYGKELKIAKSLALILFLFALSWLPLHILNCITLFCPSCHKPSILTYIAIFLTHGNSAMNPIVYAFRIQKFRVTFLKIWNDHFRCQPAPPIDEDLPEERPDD
In short: (§1)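 hA1CHO cells (about 8000 fmol/mg protein) thawed from low-passage stocks, grown in Ham's F-12 with 10% FBS and G-418, then plated 48 h. Test compound at 0.01, 0.1, 1 or 10 µM with CPA (0.05–0.1 nM) for 6 min at 36 °C. Stopped with HCl (final 50 mM). cAMP in acidified extracts measured by radioimmunoassay. Reference enhancer run in each experiment. Four experiments per concentration.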

[2] = target: T1, Adenosine receptor A1 (Homo sapiens); experiment: Binding affinity to recombinant human A1 adenosine receptor allosteric site expressed in CHO cells assessed as [3H]DPCPX Bmax shift at 10 uM after 90 mins relative to control; format: cell-based
In short: (§2)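 Saturation binding of [3H]DPCPX (0.05–20 nM) to hA1CHO membranes, run in triplicate, 90 min at 25 °C, in 50 mM Tris–HCl pH 7.4, with or without test compound at final 10 µM. Nonspecific binding taken with 1 µM DPCPX. KD and Bmax fitted by LIGAND. Shift is the fold of Bmax increase over control.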

[3] = target: T1, Adenosine receptor A1 (Homo sapiens); experiment: Displacement of [3H]DPCPX from recombinant human A1 adenosine receptor expressed in CHO cells at 10 uM after 120 mins by scintillation counting; format: cell-based
In short: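 Membranes from hA1CHO cells incubated with 1 nM [3H]DPCPX in 50 mM Tris–HCl pH 7.4 at 25 °C for 120 min. Compound added from a 100-fold DMSO stock, so 1% DMSO final, also present in controls. Bound ligand separated on GF/B filters and counted by scintillation. Result given as % of control specific binding.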

[4] = target: T1, Adenosine receptor A1 (Homo sapiens); experiment: Allosteric enhancer activity at recombinant human A1 adenosine receptor expressed in CHO cells assessed as change in forskolin-induced cAMP production at 10 uM after 6 mins by radioimmunoassay; format: functional, cell-based; in short: as §1
[5] = target: T1, Adenosine receptor A1 (Homo sapiens); experiment: Allosteric enhancer activity at recombinant human A1 adenosine receptor expressed in CHO cells assessed as change in forskolin-induced cAMP production at 1 uM after 6 mins by radioimmunoassay; format: functional, cell-based; in short: as §1
[6] = target: T1, Adenosine receptor A1 (Homo sapiens); experiment: Allosteric enhancer activity at recombinant human A1 adenosine receptor expressed in CHO cells assessed as change in forskolin-induced cAMP production at 0.1 uM after 6 mins by radioimmunoassay; format: functional, cell-based; in short: as §1
[7] = target: Adenosine receptor A2a (Homo sapiens) (UniProt P29274); experiment: Displacement of [3H]ZM241385 from recombinant human A2A adenosine receptor expressed in CHO cells at 10 uM after 60 mins by scintillation counting; format: cell-based
In short: (§3)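 Membranes from hA2ACHO cells incubated with 1 nM [3H]ZM 241385 in 50 mM Tris–HCl, 10 mM MgCl2, pH 7.4 at 4 °C for 60 min. Compound added from a 100-fold DMSO stock, 1% DMSO final, also in controls. Separated by GF/B filtration and counted by scintillation. Result given as % of control specific binding.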

[8] = target: T1, Adenosine receptor A1 (Homo sapiens); experiment: Binding affinity to recombinant human A1 adenosine receptor allosteric site expressed in CHO cells assessed as [3H]CCPA Bmax shift at 10 uM after 90 mins relative to control; format: cell-based
In short: as §2, with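 “[3H]CCPA” for “[3H]DPCPX”, “membranes. Membranes pretreated with adenosine deaminase 3 UI/mL for 30 min at 37 °C. Run” for “membranes, run”, “R-PIA.” for “DPCPX. KD and”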

[9] = target: T1, Adenosine receptor A1 (Homo sapiens); experiment: Binding affinity to recombinant human A1 adenosine receptor allosteric site expressed in CHO cells assessed as potentiation of CCPA-induced [3H]DPCPX displacement at 10 uM after 90 mins relative to control; format: cell-based
In short: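 Competition of CCPA (0.01 nM–1 µM) against 1 nM [3H]DPCPX on hA1CHO membranes, run in triplicate, 90 min at 25 °C, in 50 mM Tris–HCl pH 7.4, with or without test compound at 10 µM. Nonspecific binding taken with 1 µM DPCPX. Ki by Cheng–Prusoff. Shift = Ki(CCPA)/Ki(CCPA + 10 µM compound).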

[10] = target: T2, Adenosine receptor A3 (Homo sapiens) (UniProt P0DMS8); experiment: Displacement of [3H]MRE3008F20 from recombinant human A3 adenosine receptor expressed in CHO cells at 10 uM after 120 mins by scintillation counting; format: cell-based
T2 sequence (whole entry): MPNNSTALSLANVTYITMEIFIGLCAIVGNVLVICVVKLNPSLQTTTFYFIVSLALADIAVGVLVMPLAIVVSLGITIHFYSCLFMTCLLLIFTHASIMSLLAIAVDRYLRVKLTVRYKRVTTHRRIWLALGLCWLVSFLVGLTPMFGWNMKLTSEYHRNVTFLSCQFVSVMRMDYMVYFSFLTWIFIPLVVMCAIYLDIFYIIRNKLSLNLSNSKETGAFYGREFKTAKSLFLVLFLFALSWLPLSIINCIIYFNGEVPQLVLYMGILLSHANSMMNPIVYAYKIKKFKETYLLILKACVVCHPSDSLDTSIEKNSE
In short: as §3, with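 “from hA3CHO” for “from hA2ACHO”, “with 2” for “with 1”, “nM [3H]MRE 3008F20” for “nM [3H]ZM 241385”, “MgCl2, 1 mM EDTA,” for “MgCl2,”, “for 120” for “for 60”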

Adenosine receptor A2a (Homo sapiens), sequence (P29274 whole entry): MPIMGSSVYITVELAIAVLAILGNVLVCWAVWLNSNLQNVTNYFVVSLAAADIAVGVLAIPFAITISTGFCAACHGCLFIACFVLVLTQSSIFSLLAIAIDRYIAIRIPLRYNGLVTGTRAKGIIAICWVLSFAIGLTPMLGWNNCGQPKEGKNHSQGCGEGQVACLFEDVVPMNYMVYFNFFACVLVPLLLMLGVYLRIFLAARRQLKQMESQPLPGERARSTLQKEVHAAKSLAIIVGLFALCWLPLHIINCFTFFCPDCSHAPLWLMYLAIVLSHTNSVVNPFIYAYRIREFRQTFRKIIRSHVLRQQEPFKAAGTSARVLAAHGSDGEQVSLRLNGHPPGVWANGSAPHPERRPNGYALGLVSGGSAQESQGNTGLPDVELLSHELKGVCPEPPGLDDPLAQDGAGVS

| SMILES | Activity [1] [%] | fold change (FC) [2] | inhibition [3] [%] | Activity [4] [%] | Activity [5] [%] | Activity [6] [%] | inhibition [7] [%] | fold change (FC) [8] | fold change (FC) [9] | inhibition [10] [%] |
| --- | --- | --- | --- | --- | --- | --- | --- | --- | --- | --- |
| Cc1sc(N)c(C(=O)c2cccc(C(F)(F)F)c2)c1C | -8 | 1 | 0 | -57 | -31 | -3.4 | 0 | 1.3 | 1.7 |  |
| Nc1scc(CN2CCN(C(=O)c3ccc(Cl)cc3)CC2)c1C(=O)c1ccc(Cl)cc1 | -6.2 | 0.9 | 1 | -60 | -34 | -10 | 0 | 1.6 | 1.6 | 0 |
| Nc1scc(CN2CCN(CCc3ccc(Cl)cc3)CC2)c1C(=O)c1ccc(Cl)cc1 | 1.2 | 1 | 1 | -76 | -32 | -3.1 | 0 | 3.1 | 3.4 | 2 |
| Nc1scc(CN2CCN(C3CCCC3)CC2)c1C(=O)c1ccc(Cl)cc1 | 9.1 | 0.9 | 0 | -30 | 10 | 2.1 | 3 | 1.1 | 1.3 | 3 |
| Nc1scc(CN2CCN(c3ccc(OC(F)(F)F)cc3)CC2)c1C(=O)c1ccc(Cl)cc1 | 0 | 1.1 | 0 | -74 | -51 | -13 | 0 | 6.8 | 5.3 | 1 |
| Nc1scc(CN2CCN(c3ccc(Cl)cc3Cl)CC2)c1C(=O)c1ccc(Cl)cc1 | 2 | 1 | 0 | -74 | -54 | -11 | 0 | 4.4 | 3.7 | 0 |
| Nc1scc(CN2CCN(Cc3ccc(Cl)cc3)CC2)c1C(=O)c1ccc(Cl)cc1 | -2.2 | 1 | 0 | -82 | -43 | 4.2 | 1 | 4.5 | 3.7 | 0 |
| Nc1scc(CN2CCN(CCCc3ccc(Cl)cc3)CC2)c1C(=O)c1ccc(Cl)cc1 | 0 | 0.9 | 0 | -76 | -30 | -3 | 0 | 1.6 | 1.6 | 0 |

More lines, now with the values ahead:

| Activity [1] [%] | fold change (FC) [2] | inhibition [3] [%] | Activity [4] [%] | Activity [5] [%] | Activity [6] [%] | inhibition [7] [%] | fold change (FC) [8] | fold change (FC) [9] | inhibition [10] [%] | SMILES |
| --- | --- | --- | --- | --- | --- | --- | --- | --- | --- | --- |
| -13 | 1.1 | 0 | -79 | -66 | -5 | 0 | 6.2 | 4.8 | 2 | Nc1scc(CN2CCN(c3cc(F)cc(F)c3)CC2)c1C(=O)c1ccc(Cl)cc1 |
| -8.2 | 1 | 0 | -80 | -72 | -30 | 3 | 5.3 | 4.3 | 0 | Nc1scc(CN2CCN(c3cccc(C(F)(F)F)c3)CC2)c1C(=O)c1ccc(Cl)cc1 |
| -12 | 0.9 | 1 | -17 | -8.3 | -13 | 1 | 1.1 | 4.2 | 2 | Nc1scc(CN2CCN(c3ccc([N+](=O)[O-])cc3)CC2)c1C(=O)c1ccc(Cl)cc1 |
| 1 | 1 | 2 | -77 | -57 | 3.2 | 1 | 4.2 | 3.5 | 0 | Nc1scc(CN2CCN(c3cccc(Cl)c3Cl)CC2)c1C(=O)c1ccc(Cl)cc1 |
| -2.1 | 0.9 | 2 | -18 | -5.2 | 2 | 1 | 1.2 | 1.4 | 0 | Nc1scc(CN2CCN(c3ccccc3Cl)CC2)c1C(=O)c1ccc(Cl)cc1 |
| -18 | 1 | 1 | -82 | -86 | -37 | 1 | 4.8 | 3.9 | 4 | Nc1scc(CN2CCN(c3cccc(F)c3)CC2)c1C(=O)c1ccc(Cl)cc1 |
| -1.2 | 0.9 | 0 | -52 | -15 | 0 | 0 | 3.3 | 2.8 | 0 | COc1ccc(N2CCN(Cc3csc(N)c3C(=O)c3ccc(Cl)cc3)CC2)cc1 |
| -3.2 | 1.1 | 0 | -87 | -78 | -34 | 0 | 7.2 | 5.5 | 1 | Nc1scc(CN2CCN(c3ccc(F)c(F)c3)CC2)c1C(=O)c1ccc(Cl)cc1 |
| -13 | 1 | 0 | -79 | -66 | -5.2 | 0 | 4.8 | 4 | 0 | Nc1scc(CN2CCN(c3cccc(F)c3F)CC2)c1C(=O)c1ccc(Cl)cc1 |
